Assay outcomes deposited in PubChem by several laboratories.
esBAF inh – inhibitors of esBAF chromatin remodeling in mouse ES cells; Bmi1-luciferase knock-in reporter, 24 h; 100% = twice the neutral-well signal; 350,000 compounds, 2% hits; reporter increase, % at 12.5 µM; AID 602393; in the data active = activation above about 40%;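 also: 0% = median of the plate's neutral control wells and 100% = double that signal; a rise in the Bmi1 reporter signal indicates esBAF inhibition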
ARFGAP1 inhibitor – inhibitors of rat ARFGAP1 | Q62848 | Arfgap1-stimulated ARF1 GTP hydrolysis, GDP FP detection | inhibition, % at 16.5 µM | 360,000 compounds, 0.26% hits;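 active = inhibition above a per-plate limit, mean inhibition of low control wells plus 3 SD, cut at about 25% in these data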;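 also: 0% = DMSO wells with enzyme and 100% = wells lacking Arfgap1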
Target sequence (Q62848 1-136 limits assumed): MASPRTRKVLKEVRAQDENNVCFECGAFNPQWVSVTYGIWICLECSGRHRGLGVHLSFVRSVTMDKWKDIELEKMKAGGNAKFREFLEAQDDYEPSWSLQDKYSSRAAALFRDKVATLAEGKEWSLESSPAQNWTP
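system = rat Arfgap1 catalytic domain, aa 1-136 | technique = FP, GDP Alexa 633 tracer displaced from anti-GDP antibody, 620/688 nm | compound = one concentration, 16.5 µM, DMSO 1.26% | medium = HEPES-based buffer, pH 7.5 | timing = compound-enzyme preincubation 20 min, reaction 120 min, detection 60 min, 25 °C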
SMARCA2 act – activators of SMARCA2 function. MG213 cells, MMTV-luciferase reporter, dexamethasone, overnight. activation, % at 9.1 µM. 370,000 compounds, 1% hits. AID 652017; in the data active = activation above about 7.8%;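 also: 0% = vehicle wells and 100% = reference activator wells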
ASAP1 GAP inh – inhibitors of human ASAP1 ArfGAP activity; ASAP1-stimulated ARF1 GTP hydrolysis, GDP FP detection; inhibition, % at 16.5 µM; 360,000 compounds, 0.19% hits; in the data active = inhibition above about 25%;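 also: 0% = vehicle with enzyme and substrate and 100% = no enzyme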
Target sequence (Q9ULH1 325-724 limits assumed): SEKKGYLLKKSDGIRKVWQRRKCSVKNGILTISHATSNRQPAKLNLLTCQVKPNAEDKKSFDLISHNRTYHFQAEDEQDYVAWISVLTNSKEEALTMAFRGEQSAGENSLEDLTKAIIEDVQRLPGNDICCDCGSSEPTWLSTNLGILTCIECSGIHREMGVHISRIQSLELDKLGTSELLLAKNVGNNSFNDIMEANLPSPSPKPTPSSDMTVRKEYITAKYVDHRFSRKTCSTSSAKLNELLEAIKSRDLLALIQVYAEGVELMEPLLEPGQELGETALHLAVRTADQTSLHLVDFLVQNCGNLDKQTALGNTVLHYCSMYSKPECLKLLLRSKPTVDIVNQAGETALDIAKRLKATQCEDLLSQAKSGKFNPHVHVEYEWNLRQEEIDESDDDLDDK
ASAP1 GAP conf – ASAP1 inhibition confirmed. shares compounds with ASAP1 GAP inh. ASAP1-stimulated Arf1 GTPase, GDP fluorescence polarization. inhibition, % at 16.5 µM. 620 compounds, 37% hits;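 active = mean inhibition over triplicates exceeds the hit threshold derived for the earlier primary screening run, cut at about 25% in these data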
The depositor's hits bear a star; ! = not confirmed by another sample. Rows were chosen to be rich in hits. Some 2.6% of all compounds tested hit in one or more screens of this group.

What do the screens show for `C[C@H]1CN([C@@H](C)CO)C(=O)CCCn2cc(nn2)CO[C@H]1CN(C)C(=O)OCc1ccccc1`?
esBAF inh: -2

Results for N#Cc1c(/N=C/c2ccco2)sc2c1CCCCC2 ?
esBAF inh: -1; ARFGAP1 inhibitor: 1; SMARCA2 act: 0; ASAP1 GAP inh: -1

Results for NC(=O)Nc1ccc(C(=O)OCC(=O)c2c[nH]c3ccccc23)cc1 ?
esBAF inh: 1; ARFGAP1 inhibitor: -10; SMARCA2 act: 1; ASAP1 GAP inh: 5

How did COCC(=O)Nc1ccc2c(c1)OC[C@@H](C)N(C(=O)COC)C[C@@H](C)[C@H](OC)CN(C)C2=O do in these assays?
esBAF inh: -2

What do the screens show for `COc1ccc(CN2C[C@H](C)[C@@H](OC)CN(C)C(=O)c3ccc(NC(C)=O)cc3OC[C@@H]2C)cc1`?
esBAF inh: 1

How did COCC#Cc1ccc([C@@H]2[C@H]3CN(S(=O)(=O)c4ccccc4F)CCCCN3[C@H]2CO)cc1 do in these assays?
esBAF inh: 2

Results for CC(=O)c1ccc(CCCCc2ccc(C(C)=O)cc2)cc1 ?
esBAF inh: 17; ARFGAP1 inhibitor: -7; SMARCA2 act: -1; ASAP1 GAP inh: 25*; ASAP1 GAP conf: 1

How did COc1cccc(-c2cn(CC[C@H]3CC[C@@H](NC(C)=O)[C@H](CO)O3)nn2)c1 do in these assays?
esBAF inh: -2

How did CC(Oc1ccc(Cl)cc1Cl)c1nc(-c2ccc(NC(=O)c3ccncc3)cc2)no1 (stereo not drawn) do in these assays?
esBAF inh: -7; ARFGAP1 inhibitor: 4; SMARCA2 act: -6; ASAP1 GAP inh: 25*; ASAP1 GAP conf: 8

What do the screens show for `C[C@H](CO)N1C[C@H](C)[C@@H](CN(C)S(=O)(=O)c2ccc(F)cc2)OCCCC[C@H](C)Oc2ccc(N(C)C)cc2C1=O`?
esBAF inh: -3

Results for CCN(CC)c1ccc(-n2cc3c(=O)n(C)c(=O)n(C)c3c2)cc1 ?
esBAF inh: inconclusive; ARFGAP1 inhibitor: 3; SMARCA2 act: 3; ASAP1 GAP inh: 6

What do the screens show for `COc1cc2c(C#N)c(N3CCCC3)nc(N)c2c(N)n1`?
esBAF inh: 9; ARFGAP1 inhibitor: -2; SMARCA2 act: 0; ASAP1 GAP inh: 43*!; ASAP1 GAP conf: 19

How did CCCCC(=O)Nc1cccc(C(=O)N/N=C/c2ccc(OC)cc2OC)c1 do in these assays?
ARFGAP1 inhibitor: 7; SMARCA2 act: -1; ASAP1 GAP inh: 26*; ASAP1 GAP conf: 13

How did O=[N+]([O-])c1cc(C(F)(F)F)ccc1NCCc1c[nH]c2ccc(O)cc12 do in these assays?
esBAF inh: -1; ARFGAP1 inhibitor: 3; SMARCA2 act: -3; ASAP1 GAP inh: 26*; ASAP1 GAP conf: 12

Results for O=C(N/N=C/c1ccc(Br)s1)c1ccc([N+](=O)[O-])cc1 ?
esBAF inh: -1; ARFGAP1 inhibitor: 12; SMARCA2 act: 4; ASAP1 GAP inh: 36*; ASAP1 GAP conf: 97*

Results for COc1cccc(-c2ccc3c(c2)O[C@H](CN(C)C(=O)c2ccccc2F)[C@H](C)CN([C@H](C)CO)S3(=O)=O)c1 ?
esBAF inh: 5; ARFGAP1 inhibitor: -11; SMARCA2 act: -2; ASAP1 GAP inh: 25*; ASAP1 GAP conf: 4

What do the screens show for `COc1ccc(NC(=O)Nc2ccc3c(c2)C(=O)N([C@H](C)CO)C[C@H](C)[C@@H](CN(C)C(=O)Nc2ccccc2)OCCCC[C@H](C)O3)cc1`?
esBAF inh: 1

What do the screens show for `CO[C@@H]1CN(C)C(=O)c2ccc(NC(=O)C3CCOCC3)cc2OC[C@@H](C)N(C)C[C@@H]1C`?
esBAF inh: -2

What do the screens show for `COc1ccc(Br)cc1C(=O)NC(=S)Nc1ccc(CN2CCOCC2)cc1`?
esBAF inh: -1; ARFGAP1 inhibitor: 12; SMARCA2 act: -2; ASAP1 GAP inh: 27*; ASAP1 GAP conf: 2

How did CCc1cccc2c(C(=O)COC(=O)c3ccccc3)c[nH]c12 do in these assays?
ARFGAP1 inhibitor: -5; SMARCA2 act: 1; ASAP1 GAP inh: -6

Results for CN(C)CCCNC(=O)[C@@H]1[C@@H](CO)[C@@H]2Cn3c(ccc(-c4cccc(F)c4)c3=O)[C@@H]2N1C ?
esBAF inh: 4

Results for O=C(CCCN1C(=O)/C(=C/c2ccc(F)cc2)SC1=S)NCCCn1ccnc1 ?
esBAF inh: -21; ARFGAP1 inhibitor: -3; SMARCA2 act: -5; ASAP1 GAP inh: 26*; ASAP1 GAP conf: -4

What do the screens show for `OC[C@@H]1CN(Cc2ccc(-c3ccccc3)cc2)C[C@H](n2cnc3c(Nc4ccccc4)ncnc32)O1`?
esBAF inh: -6; ARFGAP1 inhibitor: 11; SMARCA2 act: -7; ASAP1 GAP inh: 26*; ASAP1 GAP conf: 12

Results for COc1ccc(NC(=O)Nc2ccc3c(c2)C(=O)N([C@@H](C)CO)C[C@H](C)[C@H](CN(C)C(=O)Nc2ccc(OC)cc2)OCCCC[C@H](C)O3)cc1 ?
esBAF inh: -3

How did Cc1ccc(C2=NC(=O)/C(=C/c3cc(O)c(O)c(Br)c3)S2)cc1 do in these assays?
esBAF inh: 6; ARFGAP1 inhibitor: -10; SMARCA2 act: 1; ASAP1 GAP inh: 30*; ASAP1 GAP conf: 69*

How did COCCCNc1ccn2nc(-c3ccccc3)cc2n1 do in these assays?
esBAF inh: -62; ARFGAP1 inhibitor: 10; SMARCA2 act: 1; ASAP1 GAP inh: 7

How did Cc1cc(NC2=CC(=O)C(=O)c3ccccc32)no1 do in these assays?
ARFGAP1 inhibitor: 1; SMARCA2 act: 1; ASAP1 GAP inh: 29*; ASAP1 GAP conf: 10

How did C[C@@H]1CN([C@H](C)CO)S(=O)(=O)c2ccc(C3=CCCC3)cc2O[C@@H]1CN(C)C(=O)c1cccnc1 do in these assays?
esBAF inh: -10

Results for CCN(C(=S)NCc1ccccc1)c1cccc2ccccc12 ?
esBAF inh: 7; ARFGAP1 inhibitor: 0; SMARCA2 act: 2; ASAP1 GAP inh: 25*; ASAP1 GAP conf: 2

What do the screens show for `C[C@H]1CCCCO[C@H](CN(C)C(=O)Cc2ccccc2)[C@@H](C)CN([C@@H](C)CO)C(=O)c2cc(NC(=O)c3ccccc3)ccc2O1`?
esBAF inh: 4

How did CC(=O)c1sc(NC(=O)c2ccc(C)c(C)c2)nc1C do in these assays?
ARFGAP1 inhibitor: 2; SMARCA2 act: 6; ASAP1 GAP inh: -17

How did COc1ccc(-n2nc(C(=O)NCC(=O)Nc3ccccn3)c3ccccc3c2=O)cc1Cl do in these assays?
esBAF inh: -4; ARFGAP1 inhibitor: 12; SMARCA2 act: -2; ASAP1 GAP inh: 51*; ASAP1 GAP conf: 61*

How did CC1(C)Cc2ccccc2C(CSc2ccccc2C(=O)O)=N1 do in these assays?
esBAF inh: 8; ARFGAP1 inhibitor: -1; SMARCA2 act: -3; ASAP1 GAP inh: -14

What do the screens show for `O=C(CN1CCOCC1)N1CCCCN2[C@H](CO)[C@@H](c3ccc(-c4ccccc4F)cc3)[C@@H]2C1`?
esBAF inh: -5

Results for COc1ccc2cc3c(N)nn(C(=O)c4ccc(Cl)c([N+](=O)[O-])c4)c3nc2c1 ?
ARFGAP1 inhibitor: 0; SMARCA2 act: -2; ASAP1 GAP inh: 73*; ASAP1 GAP conf: 118*
